# According to ChEMBL document CHEMBL1153506, “Design, synthesis, and discovery of novel non-peptide inhibitor of Caspase-3 using ligand based and structure based virtual screening approach” (Bioorg Med Chem, 2009):
# Calls of active or inactive are those of the source. The calls are words filed in the database; no cut-off is given here.
# Experiments:
# Caspase-3 = target: T1, Caspase-3 (Homo sapiens, UniProt P42574); test: Inhibition of caspase 3 in human SK-N-SH cells assessed as accumulation of fluorogenic 7-amino-4-methyl coumarin by fluorometric assay; format: cell-based
# T1 sequence (P42574 whole entry): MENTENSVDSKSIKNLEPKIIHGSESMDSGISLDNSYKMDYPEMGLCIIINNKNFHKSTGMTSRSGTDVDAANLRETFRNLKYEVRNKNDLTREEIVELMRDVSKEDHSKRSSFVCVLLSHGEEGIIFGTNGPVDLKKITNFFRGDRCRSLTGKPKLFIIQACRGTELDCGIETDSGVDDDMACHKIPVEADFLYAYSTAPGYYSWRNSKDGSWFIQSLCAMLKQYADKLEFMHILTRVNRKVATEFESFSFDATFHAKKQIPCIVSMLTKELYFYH
# SK-N-SH [1] = test: Induction of apoptosis in human SK-N-SH cells assessed as caspase 3 activity at 5 uM by fluorescence assay; format: functional, cell-based
# Outline: (§1)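 Human SK-N-SH neuroblastoma cells exposed to the test agent at 0.5–5 µM. Apoptosis was read as caspase-3 activity by fluorescence intensity, scanned around 420–430 nm. Values are slopes averaged from 5 experiments, each run in duplicate.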
# Caspase-3 (Homo sapiens) [2] = target: T2, Caspase-3 (Homo sapiens) (UniProt P42574); test: Inhibition of caspase 3 in human SK-N-SH cells assessed as accumulation of fluorogenic 7-amino-4-methyl coumarin at 10 uM by fluorometric assay; format: cell-based
# T2 sequence (whole entry): T1 sequence (P42574 whole entry)
# Outline: (§2)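 Kit-based caspase-3 cleavage assay, using doxorubicin-induced apoptotic SK-N-SH cell extracts as the caspase source. The inhibitor was dissolved in DMSO and serially diluted to working concentrations, and a standard inhibitor served as control. Fluorescence was recorded across 420–460 nm, and decreases in intensity were expressed relative to apoptotic control extracts.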
# Caspase-3 (Homo sapiens) [3] = target: T2, Caspase-3 (Homo sapiens); test: Inhibition of caspase 3 in human SK-N-SH cells assessed as accumulation of fluorogenic 7-amino-4-methyl coumarin at 50 uM by fluorometric assay; format: cell-based; outline: as §2
# Caspase-3 (Homo sapiens) [4] = target: T2, Caspase-3 (Homo sapiens); test: Inhibition of caspase 3 in human SK-N-SH cells assessed as accumulation of fluorogenic 7-amino-4-methyl coumarin at 100 uM by fluorometric assay; format: cell-based; outline: as §2
# Caspase-3 (Homo sapiens) [5] = target: T2, Caspase-3 (Homo sapiens); test: Inhibition of caspase 3 in human SK-N-SH cells assessed as accumulation of fluorogenic 7-amino-4-methyl coumarin at 0.5 uM by fluorometric assay; format: cell-based; outline: as §2
# Caspase-3 (Homo sapiens) [6] = target: T2, Caspase-3 (Homo sapiens); test: Inhibition of caspase 3 in human SK-N-SH cells assessed as accumulation of fluorogenic 7-amino-4-methyl coumarin at 1 mM by fluorometric assay; format: cell-based; outline: as §2
# Caspase-3 (Homo sapiens) [7] = target: T2, Caspase-3 (Homo sapiens); test: Inhibition of caspase 3 in human SK-N-SH cells assessed as accumulation of fluorogenic 7-amino-4-methyl coumarin at 5 mM by fluorometric assay; format: cell-based; outline: as §2
# SK-N-SH [8] = test: Inhibition of apoptosis in human SK-N-SH cells assessed as maximum fluorescence intensity at 440 nm treated at 0.5 uM by fluorescence assay; format: functional, cell-based; outline: as §2
# Caspase-3 (Homo sapiens) [9] = target: T2, Caspase-3 (Homo sapiens); test: Inhibition of caspase 3 in human SK-N-SH cells assessed as decrease in fluorescence intensity-associated with accumulation of fluorogenic 7-amino-4-methyl coumarin at 5 mM by fluorometric assay relative to control; format: cell-based; parameters: scale not given: the % may be the effect or the level left; outline: as §2
# Caspase-7 (Homo sapiens) = target: T3, Caspase-7 (Homo sapiens) (UniProt P55210); test: Inhibition of caspase 7 in human SK-N-SH cells assessed as accumulation of fluorogenic 7-amino-4-methyl coumarin by fluorometric assay; format: cell-based
# T3 sequence (whole entry): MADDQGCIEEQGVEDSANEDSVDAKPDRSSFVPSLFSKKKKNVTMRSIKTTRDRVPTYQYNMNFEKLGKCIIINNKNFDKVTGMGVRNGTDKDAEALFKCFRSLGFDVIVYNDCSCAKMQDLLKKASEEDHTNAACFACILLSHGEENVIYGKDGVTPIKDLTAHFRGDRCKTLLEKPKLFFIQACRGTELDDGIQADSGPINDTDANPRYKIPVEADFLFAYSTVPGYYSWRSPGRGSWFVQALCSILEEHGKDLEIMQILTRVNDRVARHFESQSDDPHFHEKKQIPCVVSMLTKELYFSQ
# SK-N-SH [10] = test: Induction of apoptosis in human SK-N-SH cells at 0.5 to 5 uM by fluorescence assay; format: functional, cell-based; outline: as §1
# SK-N-SH [11] = test: Induction of apoptosis in human SK-N-SH cells assessed as caspase 3 activity at 1 uM by fluorescence assay; format: functional, cell-based; outline: as §1
IC50 (Caspase-3) [nM],Activity (Caspase-3 (Homo sapiens) [2]),Activity (Caspase-3 (Homo sapiens) [3]),Activity (Caspase-3 (Homo sapiens) [4]),Activity (Caspase-3 (Homo sapiens) [5]),Activity (Caspase-3 (Homo sapiens) [6]),Activity (Caspase-3 (Homo sapiens) [7]),Activity (Caspase-3 (Homo sapiens) [9]) [%],Activity (Caspase-7 (Homo sapiens)),SMILES,Activity (SK-N-SH [1]),Activity (SK-N-SH [8]),Activity (SK-N-SH [10]),Activity (SK-N-SH [11])
31,,,,,,,,,O=C1Nc2ccc(S(=O)(=O)N3CCCC3CNc3ccccc3)cc2C1=O (centres undefined),,,,
,inactive,inactive,inactive,Active,Active,Active,50,inactive,O=C(NCCCN1CCN(Cc2c(F)cccc2Cl)CC1)c1ccc(Cl)c(Cl)c1,inactive,Active,,
,,,,,,,,,COc1cccc2c1C(=O)c1c(O)c3c(c(O)c1C2=O)C[C@@](O)(C(=O)CO)C[C@@H]3O[C@H]1C[C@H](N)[C@H](O)[C@H](C)O1,Active,,Active,Active
